Where two headings read alike, the source gives them in different places.
Tests used:
[1] = system: PC GABAA receptor (β1-subunit-containing); test: Loreclezole inhibition of GABA-mediated current in cultured Purkinje cells; assay type: cell-based, rat; details: 30 µM
Method in brief: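 Cerebellar neurons plated on glass coverslips (2.8 × 10^5 cells), kept at 37 °C in 5% CO2 and recorded after 10–14 days in vitro. 1 s pulses of 20 µM GABA every 30 s until baseline stable; 30 µM test compound (DMSO stock diluted in saline) applied by local perfusion for 30 s, then kept through three more GABA pulses. 1 mM GABA given at end of recording. n = individual cells; mean ± SEM.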

[2] = system: PC GABAA receptor (GABAergic IPSC in Purkinje neurons); assay type: cell-based, mouse; details: for IPSC decay time constant in the presence of etomidate: 3 µM, 10 min
[3] = target: GABAA receptors composed of α1β3γ2; details: heterologous expression systems; ref Belelli et al., 2003; cited from earlier work

With `Cl/C(=C\n1cncn1)c1ccc(Cl)cc1Cl` [loreclezole] as the compound, how does the “Initial reduction in GABA-mediated current” value ([1]; 30 s pre-application, 20 µM GABA pulses) read?
Its value is 30%.

And the “Maximal decrease in GABA-mediated current with subsequent pulses of GABA” value ([1]; 20 µM GABA pulses every 30 s, n = 4)?
Its value is 65.5 ± 6.8%.

With picrotoxin as the compound, how does the “Effect on outward GABAergic IPSC in Purkinje neurons” value ([2]; data not shown) read?
The value was “blocked”.

Which “IPSC decay time constant in the presence of etomidate” value ([2]; slices 3 h after CA/CPR, P < 0.05 vs sham) does the source give for `CCOC(=O)c1cncn1[C@H](C)c1ccccc1` [Etomidate] here?
Its value is 534.5 ± 42.3 ms.

What about the “IPSC decay time constant in the presence of etomidate” value ([2]; slices from control sham-operated mice) of the same compound?
The value was 837 ± 128 ms.

What about the EC50 [3] of the same compound?
Its EC50 is 4 µM.

From article PMC3772679 (The European journal of neuroscience, 2012)
